Assay results of several laboratories.
Lines come from different studies, so protocols differ.

COc1cccc(Cn2nc(-c3ccc(CO)o3)c3ccccc32)c1  solubility (aqueous buffer; 6 h, pH 7.4): 1 µg/mL
O=[N+]([O-])c1ccc(Nc2ncnc3ccc(-c4cccc(N5CCOCC5)c4)cc23)cc1C(F)(F)F  solubility (aqueous buffer; pH 7.4, 25 °C): < 0.4 µM
OCc1ccc(-c2nn(Cc3ccccc3)c3cnccc23)o1  solubility (aqueous buffer; 6 h, pH 7.4): > 45 µg/mL
CCOc1ccc(Nc2c3c(nc4ccccc24)CCC3)cc1  solubility (nephelometry; aqueous buffer; 30 min, pH 6.5): 12.5 to 25 µg/mL
Cc1ccc(N(C)c2ccc(NC(=O)CN(C)c3ccccc3N3CCCC3=O)cn2)cc1  solubility (PBS; pH 7.4): 44 µM
Cn1cc(Nc2ncnc3ccc(-c4cccc(N5CCOCC5)c4)cc23)cn1  solubility (aqueous buffer; pH 7.4, 25 °C): 1.5 µM
CCCN1C(=O)COc2ccc(S(=O)(=O)Nc3cc(OC)ccc3OC)cc21  solubility (PBS; 8 h, pH 7.4): 100 µM
Cc1ccc(Nc2cnnc3ccc(-c4ccc(N5CCCN(C)CC5)cc4)cc23)cn1  solubility (aqueous buffer; pH 7.4, 25 °C): 82 µM
COc1cc(Cn2nc(-c3ccc(CO)o3)c3ccccc32)ccn1  solubility (aqueous buffer; 6 h, pH 7.4): > 33 µg/mL
Cc1ccccc1CN1C(=O)C2=C(CCN(Cc3ccccc3)C2)N2CCN=C12  solubility (shake flask; aqueous buffer; pH 4): 92100 µg/mL
c1cc(-c2ccc3ncnc(Nc4ncco4)c3c2)cc(N2CC3CCC(C2)O3)c1  solubility (aqueous buffer; pH 7.4, 25 °C): 0.4 µM
O=C(O)c1cc(-c2ccc(-n3ccnn3)cc2)cc(-n2cc(-c3ccc(C(F)(F)F)cc3)nn2)c1  solubility (aqueous buffer; pH 7.4): 7.6 µg/mL
CCOC(=O)C1=C(CN2CCOCC2)NC(c2nccs2)=NC1c1ccc(F)cc1Br (stereo not drawn)  solubility (HPLC; aqueous buffer; pH 7): < 1 µg/mL
COc1cnc(Nc2cnnc3ccc(-c4ccc(N5CCN(C)CC5)cc4)cc23)nc1  solubility (aqueous buffer; pH 7.4, 25 °C): 26 µM
O=C(Nc1ccc(OC(F)(F)F)cc1)N[C@H]1CC[C@H](Oc2ccc(C(=O)O)cc2)CC1  solubility (simulated gastric fluid; 30 min, pH 1, 37 °C, acidic): 0.0005 µg/mL
Cc1nc(Nc2ncnc3ccc(-c4cccc(N5CCOCC5)c4)cc23)oc1C  solubility (aqueous buffer; pH 7.4, 25 °C): 0.2 µM
CC(C)N(c1ccc(C#N)cc1)c1ccc(NC(=O)CN(C)c2ccccc2N2CCCC2=O)cn1  solubility (PBS; pH 7.4): 40 µM
c1ccc(Oc2ccc(Nc3c4c(nc5ccccc35)CCC4)cc2)cc1  solubility (nephelometry; aqueous buffer; 30 min, pH 6.5): 1.6 to 3.1 µg/mL
CN1CCN(c2cccc(-c3ccc4ncnc(Nc5ccc(Cl)c(Cl)c5)c4c3)c2)CC1  solubility (aqueous buffer; pH 7.4, 25 °C): < 1.7 µM
CC(C)(C)OC(=O)N1CCC(Oc2ccc3c(=O)c4c(F)cc(Cl)cc4[nH]c3c2)C1 (stereo not drawn)  solubility (absorbance; aqueous buffer; 90 min, pH 7.4): < 3.12 µM
OCc1ccc(-c2nn(Cc3cccnc3)c3cccnc23)o1  solubility (aqueous buffer; 6 h, pH 7.4): > 30 µg/mL
Cc1ccc(C(C)(C)c2ccc(NC(=O)CN(C)c3ccccc3N3CCCC3=O)cc2)cc1  solubility (PBS; pH 7.4): 2.5 µM
COc1ccc(Cn2cc(CO[C@@H]3O[C@H]4[C@H](OC[C@H]4O)[C@H]3O)nn2)cc1  solubility (PBS; pH 7.4): 198 µM
O=C(O)Cc1ccccc1Nc1c(Cl)cccc1Cl  solubility (FaSSIF): 324 µM
O=c1c2ccc(Oc3ccc(OC(F)(F)F)cc3)cc2[nH]c2ccc(Cl)c(F)c12  solubility (absorbance; aqueous buffer; 90 min, pH 7.4): < 3.12 µM
O=C([O-])CN1CCNCCN(CC(=O)[O-])CCNCC1.[Mn+2]  solubility (water): 470000 µg/mL
OCc1ccc(-c2nn(Cc3cccnc3)c3ccccc23)o1  solubility (aqueous buffer; 6 h, pH 7.4): > 45 µg/mL
C[C@@H]1COCCN1c1cccc(-c2ccc3ncnc(Nc4ncco4)c3c2)c1  solubility (aqueous buffer; pH 7.4, 25 °C): 23 µM
N[C@@H]1COc2ccc(-c3cccc(COc4ccccc4C(Nc4ccc5oc(=O)[nH]c5c4)C(=O)O)c3)cc21 (mixture of isomers)  solubility (aqueous buffer; pH 6.8): 200 µM
c1cc(-c2ccc3ncnc(Nc4ncco4)c3c2)nc(N2CCOCC2)n1  solubility (aqueous buffer; pH 7.4, 25 °C): 3 µM
CNS(=O)(=O)c1ccc(Nc2ncc(C(F)(F)F)c(N3CCC(C)(O)CC3)n2)c(C)c1  solubility (PBS; 2 h, pH 7.4): 2.7 µM
CCN(CC)CCOc1ccc2c(=O)c3c([nH]c2c1)CCCC3  solubility (absorbance; aqueous buffer; 90 min, pH 7.4): > 500 µM
COc1cc(NC(=O)Cn2ccc3cc(F)c(-c4cnn(C)c4)cc32)cc(OC)c1OC  solubility (PBS; pH 7.4): < 2.7 µM
Cc1cc(/C=C/C#N)cc(C)c1Nc1ccnc(Nc2ccc(C#N)cc2)n1  solubility (water; 24 h, 37 °C): 0.2 µg/mL
OCc1ccc(-c2nn(Cc3ccccc3)c3cccnc23)o1  solubility (aqueous buffer; 6 h, pH 7.4): > 45 µg/mL
FC(F)(F)c1cc(Nc2ncnc3ccc(-c4cccc(N5CCOCC5)c4)cc23)ccc1Cl  solubility (aqueous buffer; pH 7.4, 25 °C): < 0.7 µM
CNS(=O)(=O)c1ccc(Nc2ncc3cc(Cl)c(=O)n(C4CCCC4)c3n2)c(C)c1  solubility (PBS; 2 h, pH 7.4): 0.3 µM
CN(C)CCOc1ccc2c(=O)c3c([nH]c2c1)CCCC3  solubility (absorbance; aqueous buffer; 90 min, pH 7.4): > 500 µM
Cc1ncc(-c2cc3cc(-c4c(C)ccc(O)c4C)cnc3[nH]2)cn1  solubility (aqueous buffer; 24 h, pH 7.4): < 1.56 µM
CNS(=O)(=O)c1ccc(Nc2ncc(C(F)(F)F)c([C@H]3CC[C@](C)(O)CC3)n2)c(C)c1  solubility (FaSSIF; 2 h): 14 µM
CN(CC(=O)Nc1ccc(N(C)c2ccc(Cl)c(F)c2)cc1)c1ccccc1N1CCCC1=O  solubility (PBS; pH 7.4): < 2.5 µM
CCOC(=O)C1=C(CN2CCC[C@@H]2C(=O)Nc2ccc(B(O)O)cc2)NC(c2nccs2)=N[C@H]1c1ccc(F)cc1Br  solubility (HPLC; aqueous buffer; pH 7): 2.57 µg/mL
Cc1ccc(N(C)c2ccc(NC(=O)CN(C)c3cccnc3N3CCCC3=O)cc2)cc1  solubility (PBS; pH 7.4): 16 µM
O=c1c2c(F)cc(Cl)cc2[nH]c2cccc(Oc3ccc(OC(F)(F)F)cc3)c12  solubility (absorbance; aqueous buffer; 90 min, pH 7.4): 32.3 µM
Cc1cc(-c2ccnc3[nH]cc(F)c23)cc(F)c1[C@@]1(O)[C@H](C)CN(C2CCS(=O)(=O)CC2)C[C@@H]1C  solubility (aqueous buffer): > 50 µg/mL
